{
  "source": "ChEMBL document CHEMBL1671650",
  "about": "“In vitro activity and preclinical profile of TMC435350, a potent hepatitis C virus protease inhibitor” (Antimicrob Agents Chemother, 2009)",
  "key": {"Hepatitis C virus [1]": {"tested_on": "Hepatitis C virus", "assay": "Antiviral activity against Hepatitis C virus 1b infected in human HuH7 cells assessed as viral RNA level after 72 hrs by quantitative reverse transcriptase PCR", "assay_type": "functional, organism-based, Hepacivirus hominis", "conditions": "genotype 1b, Huh-7, 72 h", "procedure,_shortened": "(§1)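 Replicon cells (Huh7-Luc at 3,000/well; con1b S2204I or 1a H77 P1496L/S2204I at 6,000/well) exposed to a dilution range for 72 h in 0.5% DMSO without G418. Lysates reverse transcribed 30 min at 42°C with an HCV 5′UTR primer and an RPL13A control. Inhibition from threshold-cycle difference versus mock; EC50 taken from the dose-response curve.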"}, "[2]": {"tested_on": "Bovine viral diarrhea virus 1", "assay": "Antiviral activity against Bovine viral diarrhea virus 1 NADL infected in […] cells inhibition of virus-induced cytopathic effect at 10 to 100 uM", "assay_type": "functional, organism-based", "procedure,_shortened": "(§2)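 Cytopathic effect inhibition assay: BVDV-NADL in MDCK cells; WNV-NY99/1 in Vero cells. Highest concentration tested 10 to 100 μM.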"}, "[3]": {"assay": "Apparent volume of distribution at steady-state in Sprague-Dawley rat at 4 mg/kg, iv", "assay_type": "ADME, organism-based", "design": "dose 4 mg/kg, route intravenous", "conditions": "in vivo", "procedure,_shortened": "(§3)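 Male SPF Sprague-Dawley rats (200–300 g), n=3. Single slow i.v. tail-vein bolus at 4 mg/kg (2 ml/kg) in 20% hydroxypropyl-β-cyclodextrin, pH 8.0. Plasma sampled 7 min to 31 h, measured by LC-MS/MS (LLOQ 1 ng/ml). Noncompartmental analysis.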"}, "[4]": {"assay": "Ratio of AUC (0 to 31 hrs) in Sprague-Dawley rat liver to AUC (0 to 31 hrs) in Sprague-Dawley rat plasma at 40 mg/kg, po administered as single dose", "assay_type": "ADME, organism-based", "design": "dose 40 mg/kg, route oral", "conditions": "read-out: Ratio AUC", "procedure,_shortened": "(§4)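 Male specific-pathogen-free Sprague-Dawley rats (200–300 g), three per group, single gastric intubation at 2 ml/kg of a vitamin E TPGS–PEG 400 solution; food and water ad libitum. Plasma sampled 30 min to 31 h; tissues dissected from oral groups. LC-MS/MS (LLOQ 1 ng/ml plasma, 5 ng/g tissue); noncompartmental analysis; ratios from mean of three rats.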"}, "[5]": {"tested_on": "Human immunodeficiency virus 1", "assay": "Antiviral activity against Human immunodeficiency virus 1 3b infected in human MT4 cells at 10 to 100 uM", "assay_type": "functional, organism-based", "procedure,_shortened": "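HIV-1 IIIB in MT-4 cells, enhanced green fluorescent protein-based read-out. Highest concentration tested 10 to 100 μM.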"}, "[6]": {"assay": "Ratio of AUC (0 to 31 hrs) in Sprague-Dawley rat lung to AUC (0 to 31 hrs) in Sprague-Dawley rat plasma at 40 mg/kg, po administered as single dose", "assay_type": "ADME, organism-based", "design": "dose 40 mg/kg, route oral", "procedure,_shortened": "as §4"}, "[7]": {"assay": "Ratio of AUC (0 to 31 hrs) in Sprague-Dawley rat heart to AUC (0 to 31 hrs) in Sprague-Dawley rat plasma at 40 mg/kg, po administered as single dose", "assay_type": "ADME, organism-based", "design": "dose 40 mg/kg, route oral", "procedure,_shortened": "as §4"}, "West Nile virus": {"tested_on": "West Nile virus", "assay": "Antiviral activity against West Nile virus NY99/1 infected in green monkey Vero cells inhibition of virus-induced cytopathic effect at 10 to 100 uM", "assay_type": "functional, organism-based", "procedure,_shortened": "as §2"}, "Hepatitis C virus [8]": {"tested_on": "Hepatitis C virus", "assay": "Antiviral activity against Hepatitis C virus in presence of 40 mg/ml human serum albumin"}, "Hepatitis C virus [9]": {"tested_on": "Hepatitis C virus", "assay": "microbe, parasite or virus in culture"}, "Plasma": {"tested_on": "Plasma", "assay": "Initial plasma concentration in Sprague-Dawley rat at 4 mg/kg, iv", "assay_type": "ADME, organism-based", "design": "dose 4 mg/kg, route intravenous", "conditions": "in vivo", "procedure,_shortened": "as §3"}, "[10]": {"assay": "Cmax in Sprague-Dawley rat plasma at 40 mg/kg, po upto 31 hrs by liquid chromatography-tandem mass spectrometry", "assay_type": "ADME, organism-based", "design": "dose 40 mg/kg, route oral", "procedure,_shortened": "(§5)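 Male SPF Sprague-Dawley rats (200–300 g), three per group. Oral gavage at 40 mg/kg (2 ml/kg) in TPGS–PEG400 solution. Plasma sampled 0.5–31 h, measured by LC-MS/MS (LLOQ 1 ng/ml). Noncompartmental analysis.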"}, "Hepatitis C virus [11]": {"tested_on": "Hepatitis C virus", "assay": "Antiviral activity against Hepatitis C virus 1b isolate con1 infected in human HuH7 cells assessed as viral RNA level after 72 hrs by quantitative reverse transcriptase PCR", "assay_type": "functional, organism-based, Hepacivirus hominis", "conditions": "Con1, Huh-7, 72 h", "procedure,_shortened": "as §1"}, "[12]": {"assay": "Tmax in Sprague-Dawley rat large intestine", "assay_type": "ADME, tissue-based", "procedure,_shortened": "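Male Sprague-Dawley rats given a single oral dose of 40 mg/kg in TPGS–PEG400, three per time point. Tissues dissected at times up to 31 h and measured by LC-MS/MS (LLOQ 5 ng/g).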"}, "[13]": {"assay": "Cytotoxicity against human HEK293T cells upto 42 uM after 3 to 4 days by resazurin proliferation assay", "assay_type": "cell-based", "conditions": "hek-293t", "procedure,_shortened": "(§6)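 Human cell lines in DMEM with 10% heat-inactivated FBS and 2 mM L-glutamine (replicon cells plus 0.75 mg/ml G418 in maintenance). Exposed to compound for 3 to 4 days; resazurin fluorescence read-out. CC50 from inhibition curves.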"}, "[14]": {"assay": "AUC (0 to 24 hrs) in Sprague-Dawley rat at 40 mg/kg, po", "assay_type": "ADME, organism-based", "design": "time < 24 hr, dose 40 mg/kg, route oral", "conditions": "plasma", "procedure,_shortened": "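Male specific-pathogen-free Sprague-Dawley rats (200-300 g), three per group; single gastric intubation of vitamin E TPGS-polyethylene glycol 400 solution at 2 ml/kg. Plasma taken from orbital plexus at 0.5, 1, 2, 4, 8, 24 and 31 h; LC-MS/MS (LLOQ 1 ng/ml); noncompartmental analysis; rats fed and watered ad libitum.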"}, "[15]": {"assay": "Cytotoxicity against human Saos2 cells after 3 to 4 days by resazurin proliferation assay", "assay_type": "cell-based, SAOS-2", "procedure,_shortened": "as §6"}, "[16]": {"assay": "Half life (8 to 24 hrs) in Sprague-Dawley rat plasma at 40 mg/kg, po", "assay_type": "ADME, organism-based", "design": "dose 40 mg/kg, route oral", "procedure,_shortened": "as §5"}, "Hepatitis C virus [17]": {"tested_on": "Hepatitis C virus", "assay": "Inhibition of HCV 1b isolate con1 NS3/4A protease using RetS1 as a substrate by fluorescence resonance energy transfer cleavage assay"}, "[18]": {"assay": "Tmax in Sprague-Dawley rat plasma at 40 mg/kg, po upto 31 hrs", "assay_type": "ADME, organism-based", "design": "dose 40 mg/kg, route oral", "procedure,_shortened": "as §5"}, "[19]": {"assay": "Total plasma clearance in Sprague-Dawley rat at 4 mg/kg, iv", "assay_type": "ADME, organism-based", "design": "dose 4 mg/kg, route intravenous", "procedure,_shortened": "as §3"}, "[20]": {"assay": "Cytotoxicity against human HuH7 cells upto 42 uM after 3 to 4 days by resazurin proliferation assay", "assay_type": "cell-based", "conditions": "huh-7", "procedure,_shortened": "as §6"}, "[21]": {"assay": "Ratio of AUC (0 to 31 hrs) in Sprague-Dawley rat spleen to AUC (0 to 31 hrs) in Sprague-Dawley rat plasma at 40 mg/kg, po administered as single dose", "assay_type": "ADME, organism-based", "design": "dose 40 mg/kg, route oral", "procedure,_shortened": "as §4"}, "[22]": {"assay": "Ratio of AUC (0 to 31 hrs) in Sprague-Dawley rat adrenal gland to AUC (0 to 31 hrs) in Sprague-Dawley rat plasma at 40 mg/kg, po administered as single dose", "assay_type": "ADME, organism-based", "design": "dose 40 mg/kg, route oral", "procedure,_shortened": "as §4"}, "[23]": {"assay": "Cytotoxicity against human HT1080 cells after 3 to 4 days by resazurin proliferation assay", "assay_type": "cell-based, HT-1080", "procedure,_shortened": "as §6"}, "Yellow fever virus": {"tested_on": "Yellow fever virus", "assay": "Antiviral activity against Yellow fever virus 17D infected in green monkey veroE6 cells inhibition of virus-induced cytopathic effect at 10 to 100 uM", "assay_type": "functional, organism-based", "conditions": "Vero", "procedure,_shortened": "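Virus-induced cytopathic effect inhibition assay in VeroE6 cells with YFV-17D, with a known positive control in each run; tested up to a top concentration in the 10–100 µM range.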"}, "[24]": {"assay": "Ratio of AUC (0 to 31 hrs) in Sprague-Dawley rat small intestine to AUC (0 to 31 hrs) in Sprague-Dawley rat plasma at 40 mg/kg, po administered as single dose", "assay_type": "ADME, organism-based", "design": "dose 40 mg/kg, route oral", "conditions": "read-out: Ratio AUC", "procedure,_shortened": "as §4"}, "[25]": {"assay": "AUC (0 to 24 hrs) in Sprague-Dawley rat at 4 mg/kg, iv", "assay_type": "ADME, organism-based", "design": "time < 24 hr, dose 4 mg/kg, route intravenous", "conditions": "plasma", "procedure,_shortened": "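Male specific-pathogen-free Sprague-Dawley rats (200-300 g), n = 3; single slow tail-vein bolus of 20% 2-hydroxypropyl-β-cyclodextrin formulation (pH 8.0) at 2 ml/kg. Plasma sampled from orbital plexus at 7 min, 20 min, 1, 3, 8, 24 and 31 h; LC-MS/MS (LLOQ 1 ng/ml); noncompartmental analysis of individual plasma profiles.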"}},
  "note": "The source made the active and inactive calls.",
  "data": [
    {"smiles": "COc1ccc2c(O[C@@H]3C[C@H]4C(=O)N[C@]5(C(=O)NS(=O)(=O)C6CC6)C[C@H]5/C=C\\CCCCN(C)C(=O)[C@@H]4C3)cc(-c3nc(C(C)C)cs3)nc2c1C", "note": "[SIMEPREVIR]", "values": [
      {"measurement": "EC50", "setting": "Hepatitis C virus [1]", "value": 13, "unit": "nM"},
      {"measurement": "EC90", "setting": "Hepatitis C virus [1]", "value": 28.7, "unit": "nM"},
      {"measurement": "Activity", "setting": "[2]", "value": "inactive"},
      {"measurement": "Vd", "setting": "[3]", "value": 5.3, "unit": "L/kg"},
      {"measurement": "Kp", "setting": "[4]", "value": 39},
      {"measurement": "Activity", "setting": "[5]", "value": "inactive"},
      {"measurement": "Kp", "setting": "[6]", "value": 0.5},
      {"measurement": "Kp", "setting": "[7]", "value": 0.5},
      {"measurement": "Activity", "setting": "West Nile virus", "value": "inactive"},
      {"measurement": "EC50", "setting": "Hepatitis C virus [8]", "value": 14.1, "unit": "nM"},
      {"measurement": "EC50 ratio", "setting": "Hepatitis C virus [9]", "value": 1.8},
      {"measurement": "Cp", "setting": "Plasma", "value": 3560, "unit": "ng/mL"},
      {"measurement": "Cmax", "setting": "[10]", "value": 1430, "unit": "ng/mL"},
      {"measurement": "EC50", "setting": "Hepatitis C virus [11]", "value": 25.2, "unit": "nM"},
      {"measurement": "EC90", "setting": "Hepatitis C virus [11]", "value": 118, "unit": "nM"},
      {"measurement": "Tmax", "setting": "[12]", "value": 8, "unit": "h"},
      {"measurement": "Activity", "setting": "[13]", "value": "Non-toxic"},
      {"measurement": "AUC(0-t) at 24 h", "setting": "[14]", "value": 7740, "unit": "ng·h/mL"},
      {"measurement": "CC50", "setting": "[15]", "value": 16000, "unit": "nM"},
      {"measurement": "half-life", "setting": "[16]", "value": 2.6, "unit": "h"},
      {"measurement": "Ki", "setting": "Hepatitis C virus [17]", "value": 0.4, "unit": "nM"},
      {"measurement": "Tmax", "setting": "[18]", "value": 2, "unit": "h"},
      {"measurement": "clearance", "setting": "[19]", "value": 38.3, "unit": "mL/min/kg"},
      {"measurement": "Activity", "setting": "[20]", "value": "Non-toxic"},
      {"measurement": "Kp", "setting": "[21]", "value": 0.3},
      {"measurement": "Kp", "setting": "[22]", "value": 0.5},
      {"measurement": "CC50", "setting": "[23]", "value": 16000, "unit": "nM"},
      {"measurement": "Activity", "setting": "Yellow fever virus", "value": "inactive"},
      {"measurement": "Kp", "setting": "[24]", "value": 128},
      {"measurement": "AUC(0-t) at 24 h", "setting": "[25]", "value": 1740, "unit": "ng·h/mL"}
    ]}
  ]
}
